# Ec RNAP inh – inhibitors of Escherichia coli RNA polymerase; E. coli RNA polymerase, fluorescence transcription assay; P0A8V2; AID 559; actives 0.2% (n = 62,000); inhibition, %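 (tested at 10 µM)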; in the data active means inhibition above about 20%;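 further: 0% = enzyme without compound and 100% = no enzyme blank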
# D1 mod – allosterically modulates the human D1 dopamine receptor | P21728 | HEK293 D1, CRE-luciferase, dopamine EC30 potentiation; actives deviate in either direction | B-score at 10 µM | actives 5.9% (n = 58,000);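 active means luminescence count or its row- and column-corrected plate score outside the 99.7% band of the plate's sample wells, on either side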
# AP ELISA ortho – alternative pathway complement inhibition, orthogonal assay. inhibition, % at 5 µM. Human serum alternative complement pathway, LPS-coated ELISA, C3 deposition; tested in compound mixtures. actives 0.08% (n = 62,000);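 active means inhibition above 30% in each of the two pooled mixtures holding the compound, so the lower value exceeds 30%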;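 further: 0% = serum in Mg-EGTA without compound and 100% = EDTA serum blank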
#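 Medium: diluted human serum in Mg2+-EGTA GVB++. Assay system: human serum complement alternative pathway, C3 deposition onto LPS. Also added: Plate-bound LPS. Technique: Anti-C3 ELISA, OD 450 nm. Measure: percent inhibition. Incubation: 1 h at 37 °C. Dosing: 5 µM each compound, pools of ten, 50 µM per pool.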
# HEK293 NFkB inh – inhibitors of the PMA/ionomycin-induced NF-kB reporter in HEK293 cells; AID 465; actives 0.21% (n = 62,000); HEK-293 NF-kB luciferase reporter, luminescence; inhibition, % at 3 µM;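 active means inhibition above the mean of all tested compounds plus 3 SD, cut at about 40% in these data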;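 further: 0% = stimulated DMSO wells and 100% = 10 µM reference inhibitor 5653914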
#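 Timing: 1 h pretreatment, 16 h stimulation, 37 °C; system: HEK-293 cells with stable firefly luciferase reporter driven by four HIV NF-kB elements; doses: 3 µM once, 0.30% DMSO; measured by: luciferase luminescence; control set: DMSO and 10 µM reference inhibitor; repeats: single test; reagent: PMA plus ionomycin mix as NF-kB-activating stimulus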
# DAT uptake mod – changed human dopamine transporter uptake under cocaine IC80; actives 1.3% (n = 110,000); B-score at 10 µM; AID 449768; LLC-PK1 hDAT cells, [14C]-dopamine uptake with cocaine IC80; actives deviate in either direction;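 active means Z score or B-score, a plate-position-corrected score, falls beyond the plate's 99.7% confidence bounds, in either direction; inactive means both scores lie inside the 99.7% bounds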;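 further: scored against the spread of the other compound wells on the same plate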
# Target sequence (Q01959 whole entry, looked up): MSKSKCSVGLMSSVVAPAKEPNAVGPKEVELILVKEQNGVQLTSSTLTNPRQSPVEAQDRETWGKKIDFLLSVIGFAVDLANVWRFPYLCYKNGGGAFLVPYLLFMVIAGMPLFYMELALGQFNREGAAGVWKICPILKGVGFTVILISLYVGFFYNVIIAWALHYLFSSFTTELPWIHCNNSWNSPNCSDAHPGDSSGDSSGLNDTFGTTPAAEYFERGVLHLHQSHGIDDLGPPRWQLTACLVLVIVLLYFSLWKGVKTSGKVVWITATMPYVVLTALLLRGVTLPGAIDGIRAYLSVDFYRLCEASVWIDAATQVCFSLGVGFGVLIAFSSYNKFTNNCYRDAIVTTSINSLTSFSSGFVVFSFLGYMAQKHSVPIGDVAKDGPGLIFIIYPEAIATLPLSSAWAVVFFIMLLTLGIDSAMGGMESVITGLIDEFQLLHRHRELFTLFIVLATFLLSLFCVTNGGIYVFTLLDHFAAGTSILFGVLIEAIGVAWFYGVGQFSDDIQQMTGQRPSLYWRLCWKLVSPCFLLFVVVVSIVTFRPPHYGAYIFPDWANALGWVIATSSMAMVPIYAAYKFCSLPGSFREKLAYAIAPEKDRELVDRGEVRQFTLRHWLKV
# * marks the source's active call; other numbers are inactive results; nt = no result shown. This excerpt belongs to a sample that is enriched for hits.
SMILES,Ec RNAP inh,D1 mod,AP ELISA ortho,HEK293 NFkB inh,DAT uptake mod
COC(=O)c1ccc(-n2nnnc2SCC(=O)N2CCCCC2)cc1,11.6,2.71,-1.2,7.4,-0.168
CC(NC(=O)c1ccccc1NC(=O)CSc1nnnn1C)c1ccccc1 (stereo unspecified),nt,nt,nt,nt,0.208
O=C1C=C(c2ccc(Cl)cc2)OC2(CCCC2)O1,nt,nt,nt,nt,-2.57*
NC(=O)c1oc2ccccc2c1NC(=O)C1CCCCC1,0.9,1.72,14.4,17.0,0.633
Clc1ccc(Cn2ncc3c(N4CCCCC4)ncnc32)cc1,nt,0.122,-0.4,-1.9,0.366
CCOc1cc(N2CCOCC2)c(OCC)cc1NC(=O)CC12CC3CC(CC(C3)C1)C2,nt,nt,nt,nt,2.68*
COc1cc(SC)ccc1C(=O)Nc1ccc2c(c1)OCCO2,9.5,-4.19*,2.8,-50.1,3.4*
CCOC(=O)c1oc2ccccc2c1N,nt,nt,nt,nt,-0.0042
Nc1ccc2c(c1)C(=O)C(=O)c1ccccc1-2,nt,nt,nt,nt,-3.21*
CN1CCC(=C2c3ccccc3CC(=O)c3sccc32)CC1,9.0,-6.79*,-0.1,nt,0.0721
COc1ccc(-n2c(/C=C(\C)O)nc(=O)c3c(C)cc(C)nc32)cc1,0.6,2.88,5.0,11.6,0.0353
CCn1c(SCC(=O)c2ccc(OC)cc2)nnc1C(C)NC(=O)c1ccc(OC)cc1 (stereo unspecified),0.0,-0.354,3.8,6.0,-0.0626
CCC(=O)N1CCc2cc(S(=O)(=O)N3CCN(C(=O)c4ccco4)CC3)ccc21,7.7,1.52,12.9,2.2,-0.0807
Cc1ccccc1-n1nc(C)c2cc(C(=O)NCc3cccnc3)sc21,9.2,-4.69*,13.0,6.6,-0.0468
Cc1ccc(Nc2cc(C)nn2-c2nc(C)cc(=O)[nH]2)cc1,2.8,-0.81,-10.2,68.0*,-0.545
COc1ccccc1N1CCN(C(c2ccc(F)cc2)c2nnnn2C(C)C)CC1 (stereo unspecified),-2.6,-0.665,4.2,14.3,-0.0597
Cc1ccccc1Cn1nnc(-c2cccc(C(=O)O)c2)n1,4.4,-2.71*,15.5,-53.2,-0.116
O=C(O)c1ccc2c(c1)[C@@H]1C=CC[C@@H]1[C@H](c1ccccn1)N2,0.6,-3.77*,5.5,17.2,-0.46
Cc1cc(OC(=O)c2ccc(Cl)cc2Cl)nc(C)n1,nt,nt,nt,nt,-1.11
CC(O)CNc1nc2ccccc2n1CC(=O)NCCc1ccc(Cl)cc1 (stereo unspecified),nt,nt,nt,nt,-1.3
Cc1cc2nc3n(c2cc1C)CC1CC(C(=O)NCc2cccc(C(F)(F)F)c2)N(C)C31 (stereo unspecified),nt,nt,nt,nt,0.806
COC(=O)NC(=S)Nc1ccc(Oc2ccc(Cl)cc2Cl)c(Cl)c1,nt,nt,nt,nt,-0.156
COc1cc(NC(=O)c2cccc3c2C(=O)N(Cc2cccnc2)C3)cc(OC)c1OC,7.2,2.31,9.7,58.3*,0.0578
N=c1c2c(n(Cc3ccccc3)c3c1CCC3)CCC2,8.9,-1.89,-5.1,7.0,-4.23*
CO/N=C(/CS(=O)(=O)Cc1ccccc1Cl)c1ccc(Cl)cc1Cl,nt,nt,nt,nt,-0.304
SMILES,Ec RNAP inh,D1 mod,AP ELISA ortho,HEK293 NFkB inh,DAT uptake mod
O=C(NC1=NCCS1)c1cc2ccccc2o1,4.7,-4.61*,5.4,-8.9,-0.444
O=C(NCc1ccc2c(c1)OCO2)c1ccc(-c2ccc(Cl)cc2)o1,-1.1,0.585,12.1,13.2,2.36*
CN(C)c1ccc(-c2ccc([C@H]3[C@@H]4C=CCC[C@@]4(C)C(=O)N3Cc3ccccc3)c(F)c2)cc1,nt,nt,nt,nt,0.387
COc1cc(NC(=O)c2cccs2)cc(OC)c1,1.1,-0.0454,1.5,-2.5,0.294
CCOC(=O)C(C(C)=O)c1c(Br)c(O)c(O)c2c(C(=O)c3ccc(C)cc3)coc12 (stereo unspecified),17.7,-1.32,-1.7,47.2*,-0.0303
COc1ccc(-c2nnn(CC(=O)N(Cc3ccccc3Cl)C(C(=O)NCC3CCCO3)c3ccco3)n2)cc1OC (stereo unspecified),nt,nt,nt,nt,1.01
CCSc1nnc([C@H](C)NC(=O)OC(C)(C)C)o1,-3.0,-0.719,5.1,7.7,-0.493
COc1ccc(C(=O)c2c(-c3ccsc3)oc3ccc(-c4ccc(OC)cc4)cc23)cc1,nt,nt,nt,nt,-1.79
CCSc1nc2c([nH]c3ccccc32)c(=O)n1C,6.8,3.3,3.9,12.4,-1.2
N#Cc1sc2nc3c(c(-c4cccnc4)c2c1N)CCC3,8.5,5.2*,5.9,11.0,-1.39
Cn1c(=O)cc(OCCCC(=O)NCc2ccccn2)c2ccccc21,19.1,-0.776,18.8,8.8,1.44
COc1cccc(N2CC(C(=O)Nc3ccc(C(=O)OC(C)C)cc3)CC2=O)c1 (stereo unspecified),0.8,0.567,-1.2,13.7,3.21*
O=C(Nc1ccccc1)c1ccc(NCc2cccnc2)c(S(=O)(=O)N2CCOCC2)c1,-8.2,-0.12,-4.2,4.4,-7.95*

# Screens: PubChem BioAssay, several laboratories
